Reference: ChEMBL document CHEMBL1134638, “Synthetic 2-aroylindole derivatives as a new class of potent tubulin-inhibitory, antimitotic agents” (J Med Chem, 2001)
In brackets after ≈: the same amount, converted by molar mass. Several values for one entry are separate records, joined by “and”; a condition that tells them apart may be missing. Equal entries are not always repeated.

Columns and labels:
[1] = tested on: HeLa; test: In vitro inhibitory activity against HeLa/KB cells using XTT proliferation assay.; assay type: functional, cell-based; conditions: Homo sapiens
Method in brief: (§1)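 XTT proliferation assay measuring cellular metabolic activity after 48 h incubation with compound. Compounds dissolved in DMSO at 1 mg/mL stock. IC50 or estimates obtained by nonlinear regression. Each experiment at least in duplicate.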

[2] = tested on: Tumor Cell line; test: Mean cytotoxicity against a panel of human tumor cell lines; assay type: functional
Method in brief: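 Modified propidium iodide assay quantifying dead cells by DNA/RNA staining, run on a human tumor cell panel (breast, colon, stomach, lung, melanoma, ovary, renal, soft tissue lines). Growth inhibition expressed as % T/C; IC70 per line from concentration-viability plots. Mean IC70 is the geometric mean across lines; unreached values set to the lowest or highest concentration tested.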

[3] = tested on: Mus musculus; test: Drug relative deaths against MEXF 989 cells for a dose of 100 [mg/kg], schedule of d1-5,8-12 by oral administration in mice; assay type: functional
Method in brief: (§2)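 Outbred NMRI nude mice, 6-8 weeks old, sex matched to donor patient. s.c. fragments (~25 mg) implanted in both flanks. Randomised at 100-200 mm3, 6-12 tumors per group. Compound in DMSO diluted with PBS/0.05% Tween 80 to 10% final DMSO, given orally daily on days 1-5 and 8-12. Toxic deaths and body weight change recorded.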

[4] = tested on: Mus musculus; test: Drug relative deaths against MEXF 989 cells for a dose of 200 [mg/kg], schedule of d1-5,8-12 by peroral administration in mice; assay type: functional; method in brief: as §2
[5] = tested on: Mus musculus; test: Drug relative deaths against RXF 944LX cells for a dose of 100 [mg/kg], schedule of d1-5,8-12 by oral administration in mice; assay type: functional; method in brief: as §2
[6] = tested on: Mus musculus; test: Drug relative deaths against RXF 944LX cells for a dose of 200 [mg/kg], schedule of d1-5,8-12 by peroral administration in mice; assay type: functional; method in brief: as §2
[7] = tested on: Mus musculus; test: Growth delay until tumor doubling in days against RXF 944LX cells for a dose of 100 [mg/kg], schedule of d1-5,8-12 by oral administration in mice; assay type: functional
Method in brief: (§3)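 NMRI outbred nude mice aged 6–8 weeks, sex matched to the donor patient. About 25 mg tumor fragments (MEXF 989 or RXF 944L) implanted s.c. in both flanks. Once tumors reached 100–200 mm3, animals were randomized (6–12 tumors/group). Dosing 100 or 200 mg/kg/day orally on days 1–5 and 8–12, in 10% DMSO/PBS with 0.05% Tween 80. Calipers twice weekly. Outputs: T/C from median tumor weights, growth delay to 200% volume, and body weight change.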

[8] = tested on: Mus musculus; test: Growth delay until tumor doubling in days against MEXF 989 cells for a dose of 100 [mg/kg], schedule of d1-5,8-12 in mice by oral administration.; assay type: functional; method in brief: as §3
[9] = tested on: Mus musculus; test: Medium maximum body weight change in percentage against MEXF 989 cells for a dose of 100 [mg/kg], schedule of d1-5,8-12 by oral administration in mice; assay type: functional; method in brief: as §3
[10] = tested on: Mus musculus; test: Medium maximum body weight change in percentage against MEXF 989 cells for a dose of 200 [mg/kg], schedule of d1-5,8-12 by peroral administration in mice; assay type: functional; method in brief: as §3
[11] = tested on: Mus musculus; test: Medium maximum body weight change in percentage against RXF 944LX cells for a dose of 100 [mg/kg], schedule of d1-5,8-12 by oral administration in mice; assay type: functional; method in brief: as §3
[12] = tested on: Mus musculus; test: Medium maximum body weight change in percentage against RXF 944LX cells for a dose of 200 [mg/kg], schedule of d1-5,8-12 by peroral administration in mice; assay type: functional; method in brief: as §3
[13] = tested on: Mus musculus; test: Growth delay until tumor doubling in days against MEXF 989 cells for a dose of 200 [mg/kg], schedule of d1-5,8-12 by peroral administration in mice; assay type: functional; method in brief: as §3
[14] = tested on: Mus musculus; test: Optimum tumor weight of treated / control animals in % (deviation) for a dose of 100 [mg/kg], schedule of d1-5,8-12 by oral administration in mice; assay type: functional; method in brief: as §3
[15] = tested on: SK-OV-3; test: In vitro inhibitory activity against SK-OV-3 cells using XTT proliferation assay.; assay type: functional, cell-based; conditions: Homo sapiens; method in brief: as §1
[16] = tested on: U373 MG; test: Cytotoxicity against U373 astrocytoma cells.; assay type: functional, cell-based, U-373MG ATCC; conditions: Homo sapiens; method in brief: as §1
[17] = tested on: U373 MG; test: Cell cycle arrest activity against U373 astrocytoma cells.; conditions: Homo sapiens

`COc1ccc2[nH]c(C(=O)c3ccccc3)cc2c1` was tested. Which IC50 [1] did it give?
Its IC50 is 0.068 µM.

And the IC70 [2]?
The IC70 was 0.22 mg/L (≈ 0.875 µM).

And the Activity [3]?
Its Activity is 0%.

And the Activity [4]?
The Activity was 0%.

And the Activity [5]?
Its Activity is 0%.

What about the Activity [6] of the same compound?
Its Activity is 0%.

And the GD200 [7]?
Its GD200 is -0.4 days.

And the GD200 [8]?
The GD200 was 4.8 days.

And the BWC [9]?
Its BWC is 11%.

And the BWC [10]?
Its BWC is 3%.

And the BWC [11]?
The BWC was 11%.

And the BWC [12]?
The BWC was 1%.

What about the GD200 [13] of the same compound?
The GD200 was 12.9 days.

And the “T/C (d)” value [14]?
The value was 34% and 100%.

And the IC50 [15]?
The IC50 was 0.68 µM.

And the IC50 [16]?
The IC50 was 0.074 µM.

What about the IC50 [17] of the same compound?
The IC50 was 0.0627 µM.
